Our source for the IC50 values is ChEMBL document CHEMBL4130343, “Design, synthesis, and evaluation of benzofuran derivatives as novel anti-pancreatic carcinoma agents via interfering the hypoxia environment by targeting HIF-1α pathway” (Eur J Med Chem, 2017).

Bounds are passed on as bounds.

Assay type in all cases: functional, cell-based
The subject of one experiment is BXPC-3. Nature of the experiment: Antiproliferative activity against human BxPC3 cells after 48 hrs by MTT assay. The note with it: BXPC-3, 48 h. The essentials: (§1)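 Cells were seeded at 5×10^5 cells/mL overnight and exposed to graded compound concentrations for 48 h. MTT (5 mg/mL stock) was added for 4 h at 37 °C, and formazan was dissolved in DMSO. Absorbance was read at 570 nm. IC₅₀ was fitted from the curves; values are mean ± SD, n = 3.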
A general note: Tetrazolium assays rely on reduction of a dye to a coloured formazan, in cell work by metabolically active cells.

For experiment [1], the system named is HCT-116. Put plainly: Antiproliferative activity against p53-deficient human HCT116 cells after 48 hrs by MTT assay. The conditions noted are these: HCT-116, 48 h. An outline of the steps: as §1
In the next experiment the test system is PANC-1. Put plainly: Antiproliferative activity against human PANC1 cells after 48 hrs by MTT assay. The note with it: PANC-1, 48 h. The essentials:
as §1

The subject of the next experiment is MCF7. Nature of the experiment: Antiproliferative activity against human MCF7 cells after 48 hrs by MTT assay. The conditions noted are these: MCF7, 48 h. The essentials: as §1
In a further experiment the test system is MDA-MB-231. Nature of the experiment: Antiproliferative activity against human MDA-MB-231 cells after 48 hrs by MTT assay. The conditions noted are these: MDA-MB-231, 48 h. An outline of the steps:
as §1

In another experiment the test system is A549. Nature of the experiment: Antiproliferative activity against human A549 cells after 48 hrs by MTT assay. The note with it: A549, 48 h. An outline of the steps: as §1
Experiment [2] deals with HCT-116. Put plainly: Antiproliferative activity against human HCT116 cells after 48 hrs by MTT assay. The conditions noted are these: HCT-116, 48 h. An outline of the steps: as §1

`Cc1c(C(=O)NCCCN(C)C)oc2ccc(N(Cc3ccc(Br)cc3)S(=O)(=O)c3ccc(Br)cc3)cc12`: the IC50 (in general, the concentration needed to halve the response being measured) turned out to be 2.02 µM in the experiment with BXPC-3; 3.73 µM with HCT-116 [1]; 2.3 µM in the experiment on PANC-1; 3.71 µM in the experiment on MCF7; 6.68 µM in the experiment with MDA-MB-231; 4.31 µM with A549. Further, half-maximal inhibition in the experiment with HCT-116 [2] (IC50) required 3.07 µM.
For the molecule `CCN(CC)CCNC(=O)c1nc2cc(N(Cc3ccc(Br)cc3)S(=O)(=O)c3ccc(Br)cc3)ccc2o1`, the IC50 was found to be 16.3 µM in the experiment on BXPC-3, 12.6 µM in the experiment with PANC-1 and 14.3 µM in the experiment with HCT-116 [2].
For `Cc1c(C(=O)OCCCN(C)C)oc2ccc(N(Cc3ccc(Br)cc3)S(=O)(=O)c3ccc(Br)cc3)cc12`, the IC50 is 24.2 µM with BXPC-3; 7.05 µM with HCT-116 [1]; 24.6 µM in the experiment on PANC-1; 39.7 µM in the experiment on MCF7; 28.6 µM with MDA-MB-231; above 40 µM with A549. In addition, in the experiment with HCT-116 [2], the midpoint of inhibition, the IC50, lay at 11.2 µM.
As to `Cc1c(C(=O)NCCNc2ccccc2)oc2ccc(N(Cc3ccc(Br)cc3)S(=O)(=O)c3ccc(Br)cc3)cc12`, the IC50 with BXPC-3, in the experiment with HCT-116 [1], in the experiment with PANC-1, in the experiment on MCF7, in the experiment with MDA-MB-231 and with A549 was above 40 µM each time. Moreover, the IC50 with HCT-116 [2] was above 40 µM.
With `Cc1c(C(=O)NCCc2ccc(S(N)(=O)=O)cc2)oc2ccc(N(Cc3ccc(Br)cc3)S(=O)(=O)c3ccc(Br)cc3)cc12`, the IC50 in the experiment with BXPC-3 is above 40 µM; with HCT-116 [1] it was 19.2 µM; with PANC-1, above 40 µM; in the experiment with MCF7, above 40 µM; in the experiment on MDA-MB-231, above 40 µM; with A549, above 40 µM. In the experiment on HCT-116 [2], this molecule registered an IC50 of 5.59 µM.
Regarding `Cc1c(C(=O)NCCN(C(C)C)C(C)C)oc2ccc(N(Cc3ccc(Br)cc3)S(=O)(=O)c3ccc(Br)cc3)cc12`, the half-inhibitory concentration (IC50) in the experiment on BXPC-3 was determined as 28.3 µM; in the experiment with HCT-116 [1], 3.11 µM; with PANC-1 it was 6.25 µM; in the experiment on MCF7 it was 10.9 µM; in the experiment on MDA-MB-231, 9.44 µM; with A549, 5.5 µM. The molecule also registered an IC50 in the experiment on HCT-116 [2] of 10.4 µM.
For `CNCCNC(=O)c1oc2ccc(N(Cc3ccc(Br)cc3)S(=O)(=O)c3ccc(Br)cc3)cc2c1C`, the IC50 in the experiment with BXPC-3 was 5.13 µM; with HCT-116 [1] it was 2.37 µM; in the experiment with PANC-1, 2.49 µM; in the experiment with MCF7 it was 4.37 µM; with MDA-MB-231, 7.96 µM; in the experiment on A549, 3.08 µM. Moreover, in the experiment with HCT-116 [2], the IC50 came out at 2.44 µM.
Regarding `Cc1c(C(=O)NCCS(C)(=O)=O)oc2ccc(N(Cc3ccc(Br)cc3)S(=O)(=O)c3ccc(Br)cc3)cc12`, the IC50 in the experiment with BXPC-3, in the experiment with HCT-116 [1], in the experiment with PANC-1, in the experiment with MCF7, in the experiment with MDA-MB-231 and with A549 was above 40 µM each time. Besides, the IC50 in the experiment on HCT-116 [2] is above 40 µM.
As for `Cc1c(C(=O)NCCc2ccccn2)oc2ccc(N(Cc3ccc(Br)cc3)S(=O)(=O)c3ccc(Br)cc3)cc12`, the IC50 in the experiment on BXPC-3, with HCT-116 [1], in the experiment with PANC-1, with MCF7, in the experiment with MDA-MB-231 and with A549 was above 40 µM throughout. The molecule further showed an IC50 in the experiment on HCT-116 [2] above 40 µM.
In the case of `Cc1c(C(=O)N2CCNC(=O)C2)oc2ccc(N(Cc3ccc(Br)cc3)S(=O)(=O)c3ccc(Br)cc3)cc12`, the IC50 in the experiment with BXPC-3 was above 40 µM; with HCT-116 [1] it was 21.9 µM; with PANC-1, above 40 µM; in the experiment on MCF7, above 40 µM; in the experiment on MDA-MB-231, above 40 µM; in the experiment with A549, above 40 µM. In addition, in the experiment with HCT-116 [2], the IC50 was determined as 7.88 µM.
For the molecule `Cc1c(C(=O)N2CCCC(C)C2)oc2ccc(N(Cc3ccc(Br)cc3)S(=O)(=O)c3ccc(Br)cc3)cc12` (stereo not given), the IC50 in the experiment on BXPC-3 stood at 16.6 µM; in the experiment with HCT-116 [1] it was 28.3 µM; in the experiment on PANC-1, 26.2 µM; in the experiment on MCF7, 32.8 µM; with MDA-MB-231, 19.4 µM; with A549, 33.7 µM. In the experiment with HCT-116 [2], this molecule came in with an IC50 of 23.1 µM.
Turning to `Cc1c(C(=O)NCCN2CCOCC2)oc2ccc(N(Cc3ccc(Br)cc3)S(=O)(=O)c3ccc(Br)cc3)cc12`, the IC50 came to 27.2 µM in the experiment on BXPC-3; 13.3 µM in the experiment with HCT-116 [1]; 32.1 µM in the experiment on PANC-1; 17.2 µM in the experiment with MCF7; 23.5 µM in the experiment with MDA-MB-231; 21.4 µM with A549. In addition, in the experiment with HCT-116 [2], the IC50 turned out to be 10.5 µM.
For the molecule `Cc1c(C(=O)NCCN2CCCC2)oc2ccc(N(Cc3ccc(Br)cc3)S(=O)(=O)c3ccc(Br)cc3)cc12`, the IC50 in the experiment with BXPC-3 was 2.36 µM; in the experiment with HCT-116 [1], 2.29 µM; with PANC-1, 2.78 µM; in the experiment on MCF7, 5.44 µM; with MDA-MB-231 it was 8.17 µM; in the experiment with A549 it was 5.29 µM. The molecule also returned an IC50 in the experiment with HCT-116 [2] of 2.67 µM.
`Cc1c(C(=O)N2CCOCC2)oc2ccc(N(Cc3ccc(Br)cc3)S(=O)(=O)c3ccc(Br)cc3)cc12`: the IC50 stood at 29.1 µM in the experiment on BXPC-3; 26.4 µM in the experiment on HCT-116 [1]; 23.8 µM with PANC-1; 15.4 µM with MCF7; 25.1 µM with MDA-MB-231; 19.1 µM in the experiment with A549. In the experiment with HCT-116 [2], this molecule registered an IC50 of 22.1 µM.
Turning to `Cc1c(C(=O)NCC(O)CO)oc2ccc(N(Cc3ccc(Br)cc3)S(=O)(=O)c3ccc(Br)cc3)cc12` (stereo not given), the half-inhibitory concentration (IC50) worked out at 27.6 µM in the experiment on BXPC-3; 11.5 µM in the experiment on HCT-116 [1]; 29.3 µM in the experiment on PANC-1; 36.5 µM in the experiment with MCF7; 16.5 µM in the experiment on MDA-MB-231; 30.5 µM in the experiment with A549. Also, the IC50 in the experiment on HCT-116 [2] is 27.8 µM.
For the molecule `Cc1c(C(=O)NC2CCN(C)CC2)sc2ccc(N(Cc3ccc(Br)cc3)S(=O)(=O)c3ccc(Br)cc3)cc12`, the half-inhibitory concentration (IC50) with BXPC-3 came to 7.1 µM; in the experiment on PANC-1 it was 5.2 µM; in the experiment with HCT-116 [2], 10.1 µM.
For the molecule `Cc1c(C(=O)NCCN(C)C)sc2ccc(N(Cc3ccc(Br)cc3)S(=O)(=O)c3ccc(Br)cc3)cc12`, the IC50 in the experiment with BXPC-3 amounted to 9 µM; in the experiment on PANC-1, 7.89 µM; in the experiment on HCT-116 [2], 9.8 µM.
Turning to `CCN(CC)CCNC(=O)c1sc2ccc(N(Cc3ccc(Br)cc3)S(=O)(=O)c3ccc(Br)cc3)cc2c1C`, the IC50 in the experiment with BXPC-3 was determined as 7.88 µM; in the experiment with PANC-1 it was 7.65 µM; in the experiment on HCT-116 [2], 10.9 µM.
As for `CCN(CC)CCNC(=O)c1[nH]c2ccc(N(Cc3ccc(Br)cc3)S(=O)(=O)c3ccc(Br)cc3)cc2c1C`, the half-maximal inhibitory concentration (IC50) in the experiment on BXPC-3 worked out at 17.4 µM; in the experiment with PANC-1 it was 10.5 µM; in the experiment on HCT-116 [2], 15.8 µM.
The like results for `Cc1c(C(=O)NCCN(C)C)[nH]c2ccc(N(Cc3ccc(Br)cc3)S(=O)(=O)c3ccc(Br)cc3)cc12` were, in that order, 6.98 µM, 11.2 µM and 16.6 µM.
For the molecule `CN(C)CCNC(=O)c1nc2cc(N(Cc3ccc(Br)cc3)S(=O)(=O)c3ccc(Br)cc3)ccc2o1`, the values for the IC50 with BXPC-3, in the experiment with PANC-1 and in the experiment with HCT-116 [2] were 13.7 µM, 13.6 µM and 14.3 µM, respectively.
In the same order, the values of `Cc1c(C(=O)NC2CCN(C)CC2)[nH]c2ccc(N(Cc3ccc(Br)cc3)S(=O)(=O)c3ccc(Br)cc3)cc12` are 7.5 µM, 3.67 µM and 14.5 µM.
Consider `CN1CCC(NC(=O)c2nc3cc(N(Cc4ccc(Br)cc4)S(=O)(=O)c4ccc(Br)cc4)ccc3o2)CC1`, for which the IC50 was 10.2 µM with BXPC-3, 5.91 µM with PANC-1 and 7.32 µM in the experiment on HCT-116 [2].
